Reference: publication PMC7564327 (Acta Pharmaceutica Sinica. B, 2020)

What was measured:
mOatp1a1 = test: qRT-PCR of mOatp1a1 mRNA in liver of treated mice; assay type: in vivo; conditions: mice given 20 mg/kg TDE with 20 mg/kg IPT, ISP or 200 mg/kg AD extract, 4 h
mice liver slices = test: In vitro uptake of TDE in mice liver slices; assay type: in vitro ADME, Kunming mice; conditions: mice liver slices, TDE 10 μmol/L
Method in brief: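 Kunming mice (20–25 g, fasted 12 h) were anaesthetised with urethane, and kidney or liver was decapsulated into ice-cold oxygenated buffer at pH 7.5. Slices of about 30 mg were preincubated 5 min under carbogen at 4 or 37 °C. They were then incubated with 10 μmol/L test compound for 5, 10 or 30 min, with or without reference OAT1/OAT3 or OATP inhibitors or co-ingredients. Slices were then washed, blotted, weighed and homogenised, then extracted with methanol and an internal standard for HPLC–MS.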

hOATP2B1 = molecular target: T1, hOATP2B1 (Homo sapiens, UniProt O94956); test: Cellular uptake in HEK293-hOATP2B1 vs Mock cells; assay type: in vitro ADME; conditions: 100 μmol/L, substrate if >2-fold of wild type
T1 sequence (O94956 1-709): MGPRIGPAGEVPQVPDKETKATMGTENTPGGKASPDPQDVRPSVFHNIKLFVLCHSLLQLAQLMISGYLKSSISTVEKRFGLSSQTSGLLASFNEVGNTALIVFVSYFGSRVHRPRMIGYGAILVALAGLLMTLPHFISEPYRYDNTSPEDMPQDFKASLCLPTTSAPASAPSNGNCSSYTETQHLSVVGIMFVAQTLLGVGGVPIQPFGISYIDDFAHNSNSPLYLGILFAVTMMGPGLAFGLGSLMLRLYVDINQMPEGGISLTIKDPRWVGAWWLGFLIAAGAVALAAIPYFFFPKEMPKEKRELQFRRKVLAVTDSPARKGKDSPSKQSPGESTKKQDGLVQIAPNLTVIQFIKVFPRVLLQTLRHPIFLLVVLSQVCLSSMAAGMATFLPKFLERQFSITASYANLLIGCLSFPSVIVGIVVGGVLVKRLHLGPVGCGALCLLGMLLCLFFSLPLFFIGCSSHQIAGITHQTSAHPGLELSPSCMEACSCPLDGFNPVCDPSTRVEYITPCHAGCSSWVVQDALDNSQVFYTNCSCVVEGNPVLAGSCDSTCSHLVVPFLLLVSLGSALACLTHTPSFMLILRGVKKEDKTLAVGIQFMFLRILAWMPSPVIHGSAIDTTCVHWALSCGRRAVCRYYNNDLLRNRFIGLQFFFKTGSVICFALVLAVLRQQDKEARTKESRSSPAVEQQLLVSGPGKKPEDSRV

hOATP1B1 = molecular target: T2, hOATP1B1 (Homo sapiens, UniProt Q9Y6L6); test: Inhibition of 3H-ES uptake in HEK293-hOATP1B1 cells; assay type: in vitro ADME; conditions: 100 μmol/L IPT, ISP; 100 μg/mL AD extract; substrate 3H-ES
T2 sequence (Q9Y6L6 1-691): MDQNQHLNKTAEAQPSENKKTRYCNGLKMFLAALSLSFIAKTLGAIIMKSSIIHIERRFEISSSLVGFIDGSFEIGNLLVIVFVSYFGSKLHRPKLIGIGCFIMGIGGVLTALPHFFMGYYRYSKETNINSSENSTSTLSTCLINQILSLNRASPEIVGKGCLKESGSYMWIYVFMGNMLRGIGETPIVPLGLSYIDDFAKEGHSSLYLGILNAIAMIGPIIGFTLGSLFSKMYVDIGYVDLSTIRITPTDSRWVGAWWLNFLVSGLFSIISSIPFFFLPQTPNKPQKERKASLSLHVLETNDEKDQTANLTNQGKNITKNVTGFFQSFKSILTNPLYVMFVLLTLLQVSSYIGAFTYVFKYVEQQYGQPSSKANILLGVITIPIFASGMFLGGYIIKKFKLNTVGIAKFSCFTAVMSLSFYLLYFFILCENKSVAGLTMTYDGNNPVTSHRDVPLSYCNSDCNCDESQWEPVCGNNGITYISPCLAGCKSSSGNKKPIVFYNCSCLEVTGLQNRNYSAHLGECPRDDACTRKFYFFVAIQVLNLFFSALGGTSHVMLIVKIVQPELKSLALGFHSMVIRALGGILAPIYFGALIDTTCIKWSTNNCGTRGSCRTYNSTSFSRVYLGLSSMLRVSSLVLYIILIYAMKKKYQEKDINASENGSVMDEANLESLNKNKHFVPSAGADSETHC
Method in brief: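 HEK293 cells stably overexpressing the human transporter, grown in DMEM with 10% FBS and penicillin/streptomycin at 5% CO₂, then seeded in 24-well plates and used at confluence. Cells incubated at 37 °C for 2 min with 50 nmol/L ³H-estrone sulfate, with or without test compound or extract; final DMSO below 0.5%. Stopped by three cold DPBS washes, lysed in 0.1 mol/L NaOH, and counted by liquid scintillation (DPM).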

hOAT1 = molecular target: T3, hOAT1 (Homo sapiens, UniProt Q4U2R8); test: Cellular uptake in MDCK-hOAT1 vs Mock cells; assay type: in vitro ADME; conditions: 100 μmol/L, substrate if >2-fold of wild type
T3 sequence (Q4U2R8 1-563): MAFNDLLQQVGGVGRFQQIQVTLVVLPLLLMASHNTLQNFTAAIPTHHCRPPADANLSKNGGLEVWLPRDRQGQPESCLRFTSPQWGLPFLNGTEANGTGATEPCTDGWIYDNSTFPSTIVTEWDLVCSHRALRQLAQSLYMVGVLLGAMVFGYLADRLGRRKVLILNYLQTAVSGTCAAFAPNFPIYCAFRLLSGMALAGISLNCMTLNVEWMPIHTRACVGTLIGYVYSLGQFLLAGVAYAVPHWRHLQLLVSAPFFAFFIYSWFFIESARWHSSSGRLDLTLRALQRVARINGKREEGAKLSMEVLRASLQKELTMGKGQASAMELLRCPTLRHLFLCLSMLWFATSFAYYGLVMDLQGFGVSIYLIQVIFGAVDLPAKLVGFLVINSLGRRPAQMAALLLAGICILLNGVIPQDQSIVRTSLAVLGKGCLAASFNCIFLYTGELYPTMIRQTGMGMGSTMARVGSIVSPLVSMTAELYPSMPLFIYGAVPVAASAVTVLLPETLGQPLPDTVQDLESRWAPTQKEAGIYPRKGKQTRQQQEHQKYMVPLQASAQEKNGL
Method in brief: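 Transfected cells and matching Mock cells were seeded at 2 × 10⁵ cells/mL and grown 2 days. After a DPBS (pH 7.4) wash and 10 min preincubation at 37 °C, cells took up 100 μmol/L test compound for 2–5 min at 37 °C. Uptake was stopped with three ice-cold DPBS washes, followed by methanol extraction and HPLC–MS. Values were normalised to BCA protein and compared with Mock.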

| SMILES | mRNA level of mOatp1a1 decreased to, compared to TDE alone (mOatp1a1) [%] | effect on the uptake of TDE in liver slices (mice liver slices) | accumulation in HEK293-hOATP2B1 vs HEK293 wild type (hOATP2B1) | inhibition to hOATP1B1 (hOATP1B1) | accumulation in MDCK-hOAT1, fold higher than in MDCK-Mock (hOAT1) [fold] |
| --- | --- | --- | --- | --- | --- |
| CC(C)=CCOc1c2occc2cc2ccc(=O)oc12 [IPT, imperatorin] | 22 | significant inhibition | less than 2 fold | weak or no inhibition | ~4.92 |
| CC(C)=CCOc1c2ccoc2cc2oc(=O)ccc12 [ISP, isoimperatorin] | 37 | significant inhibition | less than 2 fold | weak or no inhibition | ~3.40 |
